Columns and labels:
[1] = Selectivity index, ratio of EC50 for cytotoxicity against human MRC5 cells to EC50 for antitrypanosomal activity against Trypanosoma cruzi Tulahuen CL2 infected in human MRC5 cells; assay type: toxicity, cell-based; settings: read-out: Ratio EC50
Summary of the method: (§1)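 Selectivity index is the MRC-5 EC₅₀ divided by the parasite EC₅₀.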

[2] = system: Trypanosoma brucei rhodesiense; assay: Antitrypanosomal activity against Trypanosoma brucei rhodesiense assessed as parasite growth inhibition; assay type: functional, organism-based
Trypanosoma cruzi = assay: Antitrypanosomal activity against Trypanosoma cruzi Tulahuen CL2 infected in human MRC5 cells assessed as inhibition of parasite growth incubated for 7 days by chlorophenol red-fl-D-galactopyranoside based spectrophotometric analysis; assay type: functional, organism-based; settings: Tulahuen CL2, MRC5, 168 h
Summary of the method: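 T. cruzi Tulahuen CL2 β-galactosidase strain was maintained on MRC-5_SV2 cells. Wells held 4×10³ cells plus 4×10⁴ parasites with a 10-point 4-fold compound series, final DMSO <1%. After 7 days at 37 °C, 5% CO₂, substrate was added and absorbance read at 540 nm after 4 h at 37 °C. IC₅₀ was taken from % reduction versus infected and uninfected controls.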

[3] = Selectivity index, ratio of EC50 for human MRC5 cells to EC50 for antitrypanosomal activity against Trypanosoma brucei brucei; assay type: toxicity; settings: read-out: Ratio EC50; summary of the method: as §1
[4] = system: Trypanosoma brucei brucei; assay: Antitrypanosomal activity against Trypanosoma brucei brucei assessed as parasite growth inhibition; assay type: functional, organism-based
[5] = Selectivity index, ratio of EC50 for human MRC5 cells to EC50 for antitrypanosomal activity against Trypanosoma brucei rhodesiense; assay type: toxicity; settings: read-out: Ratio EC50; summary of the method: as §1
Leishmania infantum = assay: Antileishmanial activity against Leishmania infantum MHOM/MA(BE)/67 infected in mouse primary peritoneal macrophages treated 2 hrs post-infection and incubated for 5 days by Giemsa staining based microscopic analysis; assay type: functional, organism-based; settings: MHOM/MA(BE)/67, Peritoneal macrophage
Summary of the method: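 Peritoneal macrophages from mice, harvested 2 days after 2% potato starch stimulation, infected after 48 h with L. infantum in supplemented RPMI-1640 with 5% FCS. Compounds were added 2 h post-infection as a 10-point 4-fold dilution series, final DMSO <1%, and incubated 5 days at 37 °C, 5% CO₂. Amastigotes per macrophage were counted after 10% Giemsa staining, and IC₅₀ was taken from % reduction versus untreated-infected controls.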

MRC5 = assay: Cytotoxicity against human MRC5 cells assessed as reduction in cell viability after 3 days by resazurin dye based fluorimetric analysis; settings: MRC5, 72 h
Summary of the method: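 MRC-5_SV2 cells, 1.5×10⁵ cells/mL in MEM with Earl's salts, L-glutamine, NaHCO₃ and 5% inactivated FCS, were exposed 3 days at 37 °C, 5% CO₂ to a 10-point 4-fold dilution series, final DMSO <1%. Resazurin was added for 4 h, fluorescence read at ex 550/em 590 nm, and IC₅₀ derived versus untreated and medium controls.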

[6] = Selectivity index, ratio of EC50 for cytotoxicity against mouse primary macrophage to EC50 for antileishmanial activity against Leishmania infantum MHOM/MA(BE)/67 infected in mouse primary peritoneal macrophages; assay type: toxicity; settings: read-out: Ratio EC50
Macrophage = assay: Cytotoxicity against mouse primary macrophage cells assessed as reduction in cell viability; assay type: cell-based
Summary of the method: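 Macrophage toxicity was scored microscopically within the L. infantum assays, using cell detachment, lysis and granulation. At least 500 cells over adjacent fields were scored semi-quantitatively, and CC₅₀ was taken from % reduction in normal cells versus untreated controls.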

SMILES | EC50 [2] [µM] | EC50 [4] [µM] | EC50 (Leishmania infantum) [µM] | selectivity ratio [1] | EC50 (Trypanosoma cruzi) [µM] | selectivity ratio [3] | selectivity ratio [5] | EC50 (MRC5) [µM] | selectivity ratio [6] | EC50 (Macrophage) [µM]
Nc1ncnc2c1c(-c1ccc(Cl)c(Cl)c1)cn2[C@@H]1O[C@H](CO)[C@@H](F)[C@H]1O | 1.55 | 2.7 | 2.83 | 19 | 0.22 | 1 | 2 | 4.14 | 3 | 8
Nc1ncnc2c1c(-c1ccc(Cl)c(Cl)c1)cn2[C@@H]1O[C@H](CO)[C@H](F)[C@H]1O | 1.72 | 2.34 | 3.87 | 35 | < 0.21 | 3 | 4 | 7.38 | 2 | 8
Nc1ncnc2c1c(-c1ccc(F)cc1)cn2[C@@H]1O[C@H](CO)[C@H](F)[C@H]1O | 14.1 | 16.2 | 22.6 | > 44 | 1.45 | > 4 | > 5 | > 64 | 1 | 32
Nc1ncnc2c1c(-c1ccccc1)cn2[C@@H]1O[C@H](CO)[C@@H](F)[C@H]1O | 32.7 | 32 | 50.8 | > 7 | 9.14 | > 2 | > 1 | > 64 | 1 | > 64
Nc1ncnc2c1ccn2[C@@H]1O[C@H](CO)[C@@H](F)[C@H]1O | 1.47 | 22.2 | 23.4 | > 7 | 9.09 | > 2 | > 44 | > 64 | > 2 | > 64
COc1ccc(-c2cn([C@@H]3O[C@H](CO)[C@@H](F)[C@H]3O)c3ncnc(N)c23)cc1 | 25.7 | 43.6 | 32.5 | 2 | 8.61 | < 1 | < 1 | 14.1 | 1 | 32
Cc1cc(-c2cn([C@@H]3O[C@H](CO)[C@H](F)[C@H]3O)c3ncnc(N)c23)ccc1Cl | 3.61 | 7.23 | 5.34 | 28 | 0.75 | 3 | 6 | 20.9 | 1 | 8
Nc1ncnc2c1c(-c1ccc(Cl)cc1)cn2[C@@H]1O[C@H](CO)[C@H](F)[C@H]1O | 2.27 | 5.22 | 5 | 130 | 0.17 | 4 | 10 | 21.7 | 1 | 8

Continued, in another order:

EC50 [2] [µM] | EC50 [4] [µM] | EC50 (Leishmania infantum) [µM] | SMILES | selectivity ratio [1] | EC50 (Trypanosoma cruzi) [µM] | selectivity ratio [3] | selectivity ratio [5] | EC50 (MRC5) [µM] | selectivity ratio [6] | EC50 (Macrophage) [µM]
1.43 | 4.22 | 5.95 | Nc1ncnc2c1c(-c1ccc(Cl)c(F)c1)cn2[C@@H]1O[C@H](CO)[C@H](F)[C@H]1O | 44 | 0.42 | 4 | 13 | 18.6 | 1 | 8
0.21 | 0.96 | 38.4 | Cc1cn([C@@H]2O[C@H](CO)[C@@H](F)[C@H]2O)c2ncnc(N)c12 | > 5 | 13.1 | > 67 | > 312 | > 64 | > 2 | > 64
0.0049 | 0.032 | 8.2 | Nc1ncnc2c1c(Br)cn2[C@@H]1O[C@H](CO)[C@H](F)[C@H]1O | < 1 | 7.46 | 23 | 152 | 0.75 | 2 | 20
0.0077 | 0.032 | 2.33 | Nc1ncnc2c1c(I)cn2[C@@H]1O[C@H](CO)[C@@H](F)[C@H]1O | 170 | 0.039 | 201 | 826 | 6.65 | 9 | 22
0.031 | 0.13 | 0.09 | Nc1ncnc2c1c(Cl)cn2[C@@H]1O[C@H](CO)[C@@H](F)[C@H]1O | 194 | 0.071 | 108 | 448 | 13.8 | 1 | 0.13
0.017 | 0.032 | 27.5 | Nc1ncnc2c1ncn2[C@@H]1O[C@H](CO)[C@@H](F)[C@H]1O | 9 | 0.55 | 154 | 296 | 4.92 | > 2 | > 32
0.34 | 0.81 | 39.3 | C=Cc1cn([C@@H]2O[C@H](CO)[C@@H](F)[C@H]2O)c2ncnc(N)c12 | 31 | 0.65 | 25 | 59 | 20.2 | > 1 | > 64
